Published values from different studies.
Protocols differ between the studies behind these lines.
Target: Tyrosine-protein kinase Mer (MERTK, Homo sapiens, UniProt Q12866)
One construct used (Q12866 21-999): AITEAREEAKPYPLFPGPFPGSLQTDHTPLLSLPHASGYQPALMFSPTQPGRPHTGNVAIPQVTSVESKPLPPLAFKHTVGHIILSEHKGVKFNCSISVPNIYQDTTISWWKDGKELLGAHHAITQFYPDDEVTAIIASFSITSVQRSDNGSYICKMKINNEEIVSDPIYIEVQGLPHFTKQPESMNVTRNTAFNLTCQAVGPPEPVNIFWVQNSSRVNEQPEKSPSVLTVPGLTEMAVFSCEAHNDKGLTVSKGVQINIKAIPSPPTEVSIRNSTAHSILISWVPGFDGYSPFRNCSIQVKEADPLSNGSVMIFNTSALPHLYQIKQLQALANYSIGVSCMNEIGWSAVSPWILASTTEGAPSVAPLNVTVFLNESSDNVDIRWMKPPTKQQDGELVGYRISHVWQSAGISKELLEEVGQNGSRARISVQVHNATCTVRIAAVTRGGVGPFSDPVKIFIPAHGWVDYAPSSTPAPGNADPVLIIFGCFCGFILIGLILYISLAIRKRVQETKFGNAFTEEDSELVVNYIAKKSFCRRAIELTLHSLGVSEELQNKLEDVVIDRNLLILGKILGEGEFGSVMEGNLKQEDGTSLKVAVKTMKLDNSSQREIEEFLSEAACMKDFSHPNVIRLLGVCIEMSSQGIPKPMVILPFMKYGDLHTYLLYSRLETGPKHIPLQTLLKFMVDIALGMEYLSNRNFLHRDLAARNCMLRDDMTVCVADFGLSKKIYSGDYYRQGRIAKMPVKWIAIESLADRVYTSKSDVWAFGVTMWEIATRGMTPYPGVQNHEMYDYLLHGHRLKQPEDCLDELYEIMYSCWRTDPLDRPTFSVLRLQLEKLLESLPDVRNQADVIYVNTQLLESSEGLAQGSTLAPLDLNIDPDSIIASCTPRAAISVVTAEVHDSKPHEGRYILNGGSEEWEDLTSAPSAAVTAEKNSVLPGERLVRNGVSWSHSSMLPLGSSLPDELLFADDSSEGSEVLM

SMILES | test | setting | remaining binding
O=C(N[C@H]1CCCCC/C=C\C2C[C@@]2(C(=O)O)NC(=O)[C@@H]2C[C@@H](Oc3ccncc3)CN2C1=O)OC1CCCC1 (stereo partly drawn) | binding, competition with immobilised ligand | 1 µM | 64%
F[C@@H]1CCN(c2nccc(-c3cnn4ncccc34)n2)C1 | binding | 1 µM | 100%
COc1ncc2cc3ccccc3nc2c1C#N | cell-free assay, competition with immobilised ligand | 5 µM | 100%
C[C@H]1CCN(c2nccc(-c3cnn4ncccc34)n2)C1 | binding | 1 µM | 94%
COc1cnc(Nc2cccc(S(N)(=O)=O)c2)nc1N1CCN(c2ccccc2)C(=O)C1 | binding, competition with immobilised ligand | 1 µM | 94%
N[C@H]1CCN(c2nccc(-c3cnn4ncccc34)n2)C1 | binding | 1 µM | 100%
Cc1cnc(Nc2ccc(C(=O)N3CCC(N4CCCC4)CC3)cc2)nc1-c1cc2ccccc2s1 | binding, competition with immobilised ligand | 1 µM | 0.7%
FC(F)(F)Oc1cccc(-c2cnc3ccc(-c4ccncc4)nn23)c1 | cell-free assay, competition with immobilised ligand | 5 µM | 100%
O=C(NCCCN1CCOCC1)c1ccc(Nc2ncc(Cl)c(-c3ccc(Cl)s3)n2)cc1 | binding, competition with immobilised ligand | 1 µM | 5.5%
CC1CCCN1c1nccc(-c2cnn3ncccc23)n1 (stereo not drawn) | binding | 1 µM | 98%
O=C(NCCCN1CCOCC1)c1ccc(Nc2nccc(-c3cc4ccccc4s3)n2)cc1 | binding, competition with immobilised ligand | 1 µM | 45%
CC(=O)N1CCC(c2ccc(C(=O)NC(=N)N)cc2C(F)(F)F)CC1 | cell-free assay, competition with immobilised ligand | 1 µM | 81%
O=C(Nc1c[nH]nc1C(=O)NC1CCNCC1)c1cc(F)cc(F)c1 | binding, competition with immobilised ligand | 1 µM | 100%
CS(=O)(=O)c1cc(C2(NC(=O)c3cncc4c3cnn4-c3ccc(F)cc3)CC2)ccn1 | cell-free assay, competition with immobilised ligand | 1 µM | 100%
Cc1cnn2ncc(-c3ccnc(N(C)C)n3)c2c1 | binding | 1 µM | 100%
CCc1ccccc1C(=O)Nc1n[nH]c2c(C)c(F)c(C3C(C#N)=C(C)N(C)C(C)=C3C#N)cc12 | cell-free assay, competition with immobilised ligand | 1 µM | 80%
CN(c1nccc(-c2cnn3ncccc23)n1)C1CC1 | binding | 1 µM | 100%
CN(C)c1ncnc(-c2ccc3nc(Nc4cc(CN5CCN(C(=O)CC(F)(F)F)CC5)ccn4)[nH]c3c2)c1Cl | cell-free assay, competition with immobilised ligand | 1 µM | 87%
Nc1ncc2c(n1)-c1c([nH]c3ccc(C#CC4CC4)cc13)CCCC2 | binding, competition with immobilised ligand | 1 µM | 100%
CCC(=O)N[C@H]1CC[C@@H](C(=O)N(C)c2ccc(-c3nc4ccccc4o3)cc2)C1 | cell-free assay, competition with immobilised ligand | 1 µM | 100%
c1cncc(-c2cccc(Nc3nccc(NC4CCCCC4)n3)c2)c1 | binding, competition with immobilised ligand | 10 µM | 4.6%
